Measurements from ChEMBL document CHEMBL1833930, “Synthesis and biological activities of triazole derivatives as inhibitors of InhA and antituberculosis agents” (2011).
Values after ≈ are worked out from the molar mass of the structure shown.

Experiments:
[1] = system: Mycobacterium tuberculosis; test: Antimycobacterial activity against Mycobacterium tuberculosis H37Rv by twofold dilution method; assay type: functional
Method in brief: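 Single colony inoculated into complete Middlebrook 7H9 and grown at 37 °C to exponential phase (~10⁸ CFU/mL, OD600 0.8–1.0). Diluted to ~10⁷ CFU/mL, then streaked onto plates with two-fold serial compound dilutions. MIC was the lowest concentration inhibiting growth. Three independent repeats.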

[2] = molecular target: T1, Enoyl-[acyl-carrier-protein] reductase [NADH] (Mycobacterium tuberculosis) (UniProt P9WGR1); test: Inhibition of Mycobacterium tuberculosis InhA expressed in Escherichia coli BL21 using trans-2-dodecenoyl-Coenzyme A as substrate at 50 uM by spectrophotometry
T1 sequence (whole entry): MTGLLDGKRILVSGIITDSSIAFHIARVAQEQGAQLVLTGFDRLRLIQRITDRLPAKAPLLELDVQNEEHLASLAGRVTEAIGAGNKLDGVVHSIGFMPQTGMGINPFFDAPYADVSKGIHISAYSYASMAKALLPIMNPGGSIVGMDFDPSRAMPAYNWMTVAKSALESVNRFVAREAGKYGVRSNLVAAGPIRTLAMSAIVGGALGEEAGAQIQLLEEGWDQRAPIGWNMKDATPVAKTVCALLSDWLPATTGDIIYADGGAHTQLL
Method in brief: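 Recombinant M. tuberculosis InhA was expressed in E. coli with 1 mM IPTG overnight at 20 °C. It was purified on Ni-NTA and desalted into 30 mM PIPES pH 6.8, 150 mM NaCl. Reactions ran in buffer at pH 6.8 with 150 mM NaCl. Controls were run identically without inhibitor.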

| SMILES | MIC [1] [µM] | inhibition [2] [%] |
| --- | --- | --- |
| Oc1cc(Cl)ccc1Oc1ccc(Cl)cc1Cl [TRICLOSAN] | 34.5 (≈ 9.99 µg/mL) | – |
| CCCCCCCCn1cc(C(=O)Cc2ccc(Cl)cc2Cl)nn1 | 27.2 (≈ 10 µg/mL) | – |
| O=C(Cc1ccc(Cl)cc1Cl)c1cn(Cc2ccccc2)nn1 | 289 (≈ 100 µg/mL) | – |
| CCCCCCCCCCCCn1cc(CCc2ccccc2)nn1 | ≤ 5.9 | 40 |
| COc1cccc(Cn2cc(C(=O)Cc3ccccc3)nn2)c1 | 81.3 (≈ 25 µg/mL) | 10 |
| CCCCCCCCCn1cc(CCc2ccccc2)nn1 | 16.7 (≈ 5 µg/mL) | 58 |
| c1ccc(CCc2cn(CC3CCCCC3)nn2)cc1 | 186 (≈ 50 µg/mL) | – |
| Cc1cc(C)cc(Cn2cc(C(=O)Cc3ccc(Cl)cc3Cl)nn2)c1 | 267 (≈ 100 µg/mL) | – |
| O=C(Cc1ccccc1)c1cn(Cc2ccccc2)nn1 | 361 (≈ 100 µg/mL) | 13 |
| Cc1cc(C)cc(Cn2cc(CCc3ccccc3)nn2)c1 | 34.3 (≈ 9.99 µg/mL) | 11 |
| Cc1cc(C)cc(Cn2cc(C(=O)Cc3ccccc3)nn2)c1 | > 327 | 10 |
| c1ccc(Cc2cn(Cc3ccccc3)nn2)cc1 | 201 (≈ 50 µg/mL) | – |
| CCCCCCCCn1cc(CCc2ccccc2)nn1 | 35 (≈ 9.99 µg/mL) | 46 |
| c1ccc(Cn2cc(-c3ccccc3)nn2)cc1 | > 425 | – |
| O=C(Cc1ccccc1)c1cn(Cc2ccc([N+](=O)[O-])cc2)nn1 | 310 (≈ 100 µg/mL) | – |
| c1ccc(CCc2cn(Cc3ccccc3)nn2)cc1 | 94.9 (≈ 25 µg/mL) | 15 |
| COc1cccc(Cn2cc(C(=O)Cc3ccc(Cl)cc3Cl)nn2)c1 | 13.3 (≈ 5 µg/mL) | – |
| O=C(Cc1ccccc1)c1cn(CC2CCCCC2)nn1 | 88.2 (≈ 25 µg/mL) | 12 |
| O=C(Cc1ccc(Cl)cc1Cl)c1cn(Cc2ccc([N+](=O)[O-])cc2)nn1 | 256 (≈ 100 µg/mL) | – |
| CCCCCCCCn1cc(C(=O)Cc2ccccc2)nn1 | 83.5 (≈ 25 µg/mL) | 25 |
| COc1cc(Cn2cc(C(=O)Cc3ccccc3)nn2)cc(OC)c1 | > 296 | – |
| COc1cc(Cn2cc(C(=O)Cc3ccc(Cl)cc3Cl)nn2)cc(OC)c1 | 246 (≈ 100 µg/mL) | – |
| CCCCCCCCn1cc(C(O)Cc2ccc(Cl)cc2Cl)nn1 (racemic) | 67.5 (≈ 25 µg/mL) | – |
| CCCCCCCCn1cc(C(O)Cc2ccccc2)nn1 (racemic) | 33.2 (≈ 10 µg/mL) | – |
